The list is not random: actives were taken first. Their share in the collection is about 4.9%.
CHT block = inhibitors of human choline transporter CHT | CHT-expressing cells, membrane potential dye, choline response; active compounds read low | hit rate 0.86% among 310,000 | B-score at 10 µM;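 active = B-score over 3 SD under the library average, and starting fluorescence ratio not unusually high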;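 also: choline stimulus applied at its EC90 after an EC20 pre-addition; B-score computed on integrated fluorescence ratio after choline addition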
Target sequence (Q9GZV3 whole entry, looked up): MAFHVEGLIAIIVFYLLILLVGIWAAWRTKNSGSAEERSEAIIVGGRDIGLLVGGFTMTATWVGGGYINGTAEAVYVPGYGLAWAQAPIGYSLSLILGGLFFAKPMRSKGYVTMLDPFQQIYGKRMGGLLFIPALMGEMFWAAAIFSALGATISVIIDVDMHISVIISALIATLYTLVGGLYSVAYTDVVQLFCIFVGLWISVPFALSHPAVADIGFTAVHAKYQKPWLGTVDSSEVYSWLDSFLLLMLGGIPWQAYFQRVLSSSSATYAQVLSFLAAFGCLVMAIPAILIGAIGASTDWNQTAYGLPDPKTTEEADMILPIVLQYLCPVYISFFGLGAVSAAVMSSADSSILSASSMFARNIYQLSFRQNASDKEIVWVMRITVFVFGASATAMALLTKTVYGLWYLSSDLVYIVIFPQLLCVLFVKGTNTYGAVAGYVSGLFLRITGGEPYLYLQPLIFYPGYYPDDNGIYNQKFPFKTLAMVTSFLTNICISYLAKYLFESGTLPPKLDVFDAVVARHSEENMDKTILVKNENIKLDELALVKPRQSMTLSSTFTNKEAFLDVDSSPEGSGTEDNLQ
Lipid droplet = modulators of hepatic lipid droplet formation | hit rate 0.4% among 240,000 | AML12 mouse hepatocytes, oleate lipid droplets, BODIPY imaging | inhibition, % at 6.5 µM | AID 1656;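 active = lipid droplet intensity inhibited by at least 50%, with more than 500 cells counted; inconclusive = wells with under 300 cells, treated as cytotoxic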
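Material – mouse AML12 hepatocyte cell line, fixed after treatment · Compound dosing – one dose, 6.5 µM compound · Times – compound with oleate, overnight · Measured by – Image-based BODIPY and DAPI two-channel analysis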
HSF1 activator = increases HSF-1 driven luciferase reporter signal. AID 504408. hit rate 1.7% among 300,000. NIH3T3-HGL HSF-1 luciferase reporter, MG132, 8 h; 100% = twice DMSO control signal. activation, % at 9 µM;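 active = mean replicate activation of at least 50% with a set share of replicates each reaching 50%; inconclusive = only one of those two conditions met; inactive = mean below 50% and too few replicates reaching it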
HSF1 inhib = HSF1 inhibition | hit rate 0.77% among 300,000 | NIH3T3-HGL HSE-luciferase, MG132-induced, luminescence 8 h; active compounds read low | activity change, negative = inhibition, % at 7.5 µM (by protocol);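 active = more than half of replicate wells show activity change below -50%, luminescence cut by over half; inconclusive = some wells, but at most half, below -50%; inactive = no replicate well below -50%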;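 also: luciferase reports HSF-1 transcriptional activity via heat shock element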
CHT PAM = allosterically activates the human high affinity choline transporter; CHT-expressing cells, membrane potential dye, choline EC20; active compounds read high; LV-AA mutant CHT in HEK293 cells; B-score at 10 µM; hit rate 0.49% among 310,000; Q9GZV3;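 active = initial fluorescence not abnormally high and integrated response B-score, plate-corrected, over 3 SD above library mean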
PHOSPHO1 block = PHOSPHO1 (human) inhibition; Q8TCT1; AID 1565; hit rate 1.1% among 290,000; recombinant PHOSPHO1, absorbance phosphatase assay; inhibition, % at 13.3 µM; in the data active = inhibition above about 60%
Numbers stand for hits; i = inactive; ? = inconclusive; nt = no result given.

SMILES	CHT block	Lipid droplet	HSF1 activator	HSF1 inhib	CHT PAM	PHOSPHO1 block
Clc1cccc(-c2nnc(SCc3nc4ccccc4[nH]3)n2Cc2ccco2)c1	i	nt	i	i	i	77
O=C(O)CCCC(=O)OCCCCc1cccs1	i	nt	i	i	i	i
COC(=O)CSc1nnc(COc2ccc([N+](=O)[O-])cc2)n1C	i	i	i	i	i	i
C#CCOCCOCCOCCNc1nc(N2CCN(C(=O)CCCCCCCCCCNC(=O)[C@H](CO)n3cc(CCCSC)nn3)CC2)nc(N2CCN(C(=O)CCCCCCCCCCNC(=O)[C@H](CCCCN)n3cc(C[C@@H](C)CC)nn3)CC2)n1	i	nt	i	-85	i	nt
CCC(C)NC(=O)CNC(=S)N(Cc1ccc(F)cc1)C1CCCCC1 (configuration not stated)	i	i	i	i	i	i
COc1ccc(CCNC(=O)C2CCN(S(=O)(=O)c3cccc4nonc34)CC2)cc1OC	i	i	i	i	i	i
c1ccc(-c2nnc(SCc3nc4ccccc4[nH]3)n2Cc2ccco2)nc1	i	nt	i	i	i	72
COc1ccc(OC)c(NC2c3ccccc3C(=O)N2Cc2ccc3c(c2)OCO3)c1 (configuration not stated)	i	nt	51	i	i	i
COc1cc(/C=c2\sc3nc(-c4ccncc4)nn3c2=O)ccc1OC(C)=O	nt	nt	nt	nt	nt	86.6
O=[N+]([O-])c1cc2c(cc1/C=N/n1c(-c3ccccn3)n[nH]c1=S)OCO2	i	i	i	i	i	73.5
CC1CN(C(=S)NC(=O)C2CCCCC2)CC(C)O1 (configuration not stated)	i	i	52.0	i	i	i
CC1(c2ccc(OC(F)F)cc2)NC(=O)N(CC(=O)Nc2ccc(N3CCCCC3)cc2)C1=O (configuration not stated)	i	nt	i	i	i	nt
CC12CCC(C(=O)NCCCN3CCOCC3)(C(Br)C1=O)C2(C)C (configuration not stated)	i	i	i	i	i	i
CCOC(=O)C(CC)Sc1ccc2nnc(CCNS(=O)(=O)c3ccccc3)n2n1 (configuration not stated)	i	i	i	i	i	i
CN1Cc2c(N3CCOCC3)nc(SCc3ccccc3)c(C#N)c2CC1(C)C	i	nt	i	i	i	80.4
O/N=C/c1ccc2cccc(OCc3ccccc3)c2n1	i	i	i	i	i	i
COC(=O)c1ccccc1NC(=O)Nc1cccs1	i	i	66	i	i	i
Cc1nnc(Sc2cc(NCCO)c([N+](=O)[O-])c3nonc23)s1	nt	i	153.4	i	nt	i
O=C1C=C(c2ccccc2)C(=O)N1Nc1ccccc1	i	i	i	i	i	i
Cc1nc2ccccc2c(N)c1C(=O)/C=C/c1ccccc1	i	i	64	i	i	nt
CC1=CC2C(C(O)CC3(C)C2CC(C)C32OCOC23COCO3)C2(C)C/C(=C\O)C(=O)C=C12 (configuration not stated)	nt	nt	94	94	nt	nt
CCS(=O)(=O)C(=C1NCCO1)S(=O)(=O)CC	i	i	52	i	i	i
CCOC(=O)c1c(N)c2cc([N+](=O)[O-])ccc2n1C	i	i	i	i	i	i
O=c1c2ccccc2cnn1Cc1n[nH]c(=S)n1-c1ccc(F)cc1	i	i	i	i	i	i
COc1ccc(N2CCc3c(C)nc4c(OC)cc(OC)cc4c32)cc1	i	i	i	i	i	i
SMILES	CHT block	Lipid droplet	HSF1 activator	HSF1 inhib	CHT PAM	PHOSPHO1 block
CCCn1c(SCC(=O)c2c(C)[nH]c(C)c2C(=O)OCC)nc2ccccc21	i	i	i	-61.2	i	i
Cc1cc(C)cc(C(=O)Nc2cccnc2Cl)c1	i	i	i	i	i	i
CCOc1ccccc1-n1c(SCC(=O)Nc2ccccc2C(=O)O)nc2ccccc2c1=O	i	i	i	-74.0	i	i
COc1ccc(/C(N)=N/O)cc1O	i	i	i	i	i	i
Cc1cc(C)c2c(N)c(C(=O)c3ccc(Cl)cc3)sc2n1	i	i	i	i	i	i
Cc1cc(-c2ccc(C)c(S(=O)(=O)N3CC(=O)Nc4ccccc43)c2)on1	i	i	i	i	i	i
COc1ccc(CCNc2nc(-c3sc(C)nc3C)cs2)cc1OC	i	nt	i	i	i	80
Cc1ccc(NC(=O)c2cc(C)on2)cc1	i	nt	i	i	i	i
COc1cccc(-c2nn(-c3ccc(C)cc3)cc2C(=O)N2CCc3cc(OC)c(OC)cc3C2)c1	i	nt	i	i	i	nt
Cc1occc1C(=O)Nc1cc(C(F)(F)F)ccc1Cl	i	i	i	-65	i	i
COc1ccc(S(=O)(=O)CCC(=O)N2c3ccccc3CC2C)cc1 (configuration not stated)	i	i	i	i	i	i

Bioassay records (PubChem BioAssay)
